One may read the inhibition as the share of the control response that was lost under treatment. A high value points to strong suppression.

Data set [1] addresses Protein arginine N-methyltransferase 3 (Homo sapiens) (UniProt O60678). Put plainly: Inhibition of PRMT3 (unknown origin) at 10 uM relative to control.
The target in data set [2] is Histone-lysine N-methyltransferase SETDB1 (Homo sapiens) (UniProt Q15047). Put plainly: Inhibition of SETDB1 (unknown origin) at 10 uM relative to control.
The target of data set [3] is T1, Histone-lysine N-methyltransferase NSD3 (Homo sapiens) (UniProt Q9BZ95).
T1 sequence (whole entry): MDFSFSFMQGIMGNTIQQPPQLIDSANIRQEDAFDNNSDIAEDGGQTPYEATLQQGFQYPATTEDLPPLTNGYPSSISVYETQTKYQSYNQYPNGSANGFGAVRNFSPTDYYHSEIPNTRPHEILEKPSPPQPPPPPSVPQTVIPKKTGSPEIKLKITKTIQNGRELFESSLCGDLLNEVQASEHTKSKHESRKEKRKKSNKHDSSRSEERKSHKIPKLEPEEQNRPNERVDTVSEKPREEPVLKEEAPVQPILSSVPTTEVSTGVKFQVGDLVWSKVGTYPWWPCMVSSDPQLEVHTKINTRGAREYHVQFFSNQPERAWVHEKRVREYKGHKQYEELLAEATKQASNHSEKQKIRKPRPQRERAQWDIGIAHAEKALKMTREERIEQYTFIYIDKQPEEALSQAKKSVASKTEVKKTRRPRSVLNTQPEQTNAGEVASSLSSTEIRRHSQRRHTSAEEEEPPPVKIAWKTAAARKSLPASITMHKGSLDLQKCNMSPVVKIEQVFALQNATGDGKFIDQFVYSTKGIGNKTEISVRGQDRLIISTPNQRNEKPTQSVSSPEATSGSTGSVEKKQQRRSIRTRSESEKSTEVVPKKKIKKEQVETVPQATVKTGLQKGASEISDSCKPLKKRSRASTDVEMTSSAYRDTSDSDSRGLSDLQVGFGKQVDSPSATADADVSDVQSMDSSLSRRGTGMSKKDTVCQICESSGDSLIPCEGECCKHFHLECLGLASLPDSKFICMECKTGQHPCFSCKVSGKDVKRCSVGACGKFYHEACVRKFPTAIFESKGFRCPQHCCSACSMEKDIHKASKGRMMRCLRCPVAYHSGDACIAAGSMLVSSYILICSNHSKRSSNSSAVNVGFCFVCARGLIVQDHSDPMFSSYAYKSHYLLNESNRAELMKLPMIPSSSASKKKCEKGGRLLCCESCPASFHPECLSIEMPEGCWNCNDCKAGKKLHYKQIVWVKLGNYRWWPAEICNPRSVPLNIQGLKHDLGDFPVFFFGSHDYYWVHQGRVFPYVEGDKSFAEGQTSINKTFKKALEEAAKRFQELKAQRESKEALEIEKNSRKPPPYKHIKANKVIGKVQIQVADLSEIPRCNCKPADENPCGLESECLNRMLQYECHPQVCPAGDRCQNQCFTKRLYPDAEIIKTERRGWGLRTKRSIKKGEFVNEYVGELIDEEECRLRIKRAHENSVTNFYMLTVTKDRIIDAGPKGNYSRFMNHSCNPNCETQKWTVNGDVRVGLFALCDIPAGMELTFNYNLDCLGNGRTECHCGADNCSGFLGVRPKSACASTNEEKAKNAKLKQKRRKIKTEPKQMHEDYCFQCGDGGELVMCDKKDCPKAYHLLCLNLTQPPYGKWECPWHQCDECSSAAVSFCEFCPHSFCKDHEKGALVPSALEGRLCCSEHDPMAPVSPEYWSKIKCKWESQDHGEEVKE
Put plainly: Inhibition of WHSC1L1 (unknown origin) at 10 uM relative to control.

Data set [4] deals with Histone-lysine N-methyltransferase PRDM9 (Homo sapiens) (UniProt Q9NQV7). Put plainly: Inhibition of PRDM9 (unknown origin) at 10 uM relative to control.
The nature of data set [5]: Intrinsic clearance in CD1 mouse liver microsomes at 1 uM incubated for 5 to 45 mins by LC-MS/MS analysis in presence of NADPH. The class given is ADME. The following applies: read-out: CLH. In outline:
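Mouse liver microsomal incubations; clearance scaled from microsomal data and reported as a mean value.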
(In general: Microsomes from liver hold many membrane-bound enzymes, among them those of drug oxidation.)

In data set [6] the target is T2, Histone-lysine N-methyltransferase SETD7 (Homo sapiens) (UniProt Q8WTS6).
T2 sequence (whole entry): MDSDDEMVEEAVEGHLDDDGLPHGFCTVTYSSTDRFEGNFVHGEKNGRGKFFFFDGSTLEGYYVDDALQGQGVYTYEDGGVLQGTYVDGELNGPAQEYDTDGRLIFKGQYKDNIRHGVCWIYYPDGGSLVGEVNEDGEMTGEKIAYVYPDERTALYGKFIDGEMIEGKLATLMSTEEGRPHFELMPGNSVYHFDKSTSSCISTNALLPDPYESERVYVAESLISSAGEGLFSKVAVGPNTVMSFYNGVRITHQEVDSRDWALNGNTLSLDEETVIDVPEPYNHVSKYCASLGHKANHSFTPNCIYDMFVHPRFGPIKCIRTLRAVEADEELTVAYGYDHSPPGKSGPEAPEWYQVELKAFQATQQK
Put plainly: Inhibition of SETD7 (unknown origin) at 10 uM relative to control.

The target of data set [7] is Histone-lysine N-methyltransferase, H3 lysine-36 specific (Homo sapiens) (UniProt Q96L73). Put plainly: Inhibition of NSD1 (unknown origin) at 10 uM relative to control.
Histone-lysine N-methyltransferase, H3 lysine-36 specific (Homo sapiens), sequence (Q96L73 whole entry): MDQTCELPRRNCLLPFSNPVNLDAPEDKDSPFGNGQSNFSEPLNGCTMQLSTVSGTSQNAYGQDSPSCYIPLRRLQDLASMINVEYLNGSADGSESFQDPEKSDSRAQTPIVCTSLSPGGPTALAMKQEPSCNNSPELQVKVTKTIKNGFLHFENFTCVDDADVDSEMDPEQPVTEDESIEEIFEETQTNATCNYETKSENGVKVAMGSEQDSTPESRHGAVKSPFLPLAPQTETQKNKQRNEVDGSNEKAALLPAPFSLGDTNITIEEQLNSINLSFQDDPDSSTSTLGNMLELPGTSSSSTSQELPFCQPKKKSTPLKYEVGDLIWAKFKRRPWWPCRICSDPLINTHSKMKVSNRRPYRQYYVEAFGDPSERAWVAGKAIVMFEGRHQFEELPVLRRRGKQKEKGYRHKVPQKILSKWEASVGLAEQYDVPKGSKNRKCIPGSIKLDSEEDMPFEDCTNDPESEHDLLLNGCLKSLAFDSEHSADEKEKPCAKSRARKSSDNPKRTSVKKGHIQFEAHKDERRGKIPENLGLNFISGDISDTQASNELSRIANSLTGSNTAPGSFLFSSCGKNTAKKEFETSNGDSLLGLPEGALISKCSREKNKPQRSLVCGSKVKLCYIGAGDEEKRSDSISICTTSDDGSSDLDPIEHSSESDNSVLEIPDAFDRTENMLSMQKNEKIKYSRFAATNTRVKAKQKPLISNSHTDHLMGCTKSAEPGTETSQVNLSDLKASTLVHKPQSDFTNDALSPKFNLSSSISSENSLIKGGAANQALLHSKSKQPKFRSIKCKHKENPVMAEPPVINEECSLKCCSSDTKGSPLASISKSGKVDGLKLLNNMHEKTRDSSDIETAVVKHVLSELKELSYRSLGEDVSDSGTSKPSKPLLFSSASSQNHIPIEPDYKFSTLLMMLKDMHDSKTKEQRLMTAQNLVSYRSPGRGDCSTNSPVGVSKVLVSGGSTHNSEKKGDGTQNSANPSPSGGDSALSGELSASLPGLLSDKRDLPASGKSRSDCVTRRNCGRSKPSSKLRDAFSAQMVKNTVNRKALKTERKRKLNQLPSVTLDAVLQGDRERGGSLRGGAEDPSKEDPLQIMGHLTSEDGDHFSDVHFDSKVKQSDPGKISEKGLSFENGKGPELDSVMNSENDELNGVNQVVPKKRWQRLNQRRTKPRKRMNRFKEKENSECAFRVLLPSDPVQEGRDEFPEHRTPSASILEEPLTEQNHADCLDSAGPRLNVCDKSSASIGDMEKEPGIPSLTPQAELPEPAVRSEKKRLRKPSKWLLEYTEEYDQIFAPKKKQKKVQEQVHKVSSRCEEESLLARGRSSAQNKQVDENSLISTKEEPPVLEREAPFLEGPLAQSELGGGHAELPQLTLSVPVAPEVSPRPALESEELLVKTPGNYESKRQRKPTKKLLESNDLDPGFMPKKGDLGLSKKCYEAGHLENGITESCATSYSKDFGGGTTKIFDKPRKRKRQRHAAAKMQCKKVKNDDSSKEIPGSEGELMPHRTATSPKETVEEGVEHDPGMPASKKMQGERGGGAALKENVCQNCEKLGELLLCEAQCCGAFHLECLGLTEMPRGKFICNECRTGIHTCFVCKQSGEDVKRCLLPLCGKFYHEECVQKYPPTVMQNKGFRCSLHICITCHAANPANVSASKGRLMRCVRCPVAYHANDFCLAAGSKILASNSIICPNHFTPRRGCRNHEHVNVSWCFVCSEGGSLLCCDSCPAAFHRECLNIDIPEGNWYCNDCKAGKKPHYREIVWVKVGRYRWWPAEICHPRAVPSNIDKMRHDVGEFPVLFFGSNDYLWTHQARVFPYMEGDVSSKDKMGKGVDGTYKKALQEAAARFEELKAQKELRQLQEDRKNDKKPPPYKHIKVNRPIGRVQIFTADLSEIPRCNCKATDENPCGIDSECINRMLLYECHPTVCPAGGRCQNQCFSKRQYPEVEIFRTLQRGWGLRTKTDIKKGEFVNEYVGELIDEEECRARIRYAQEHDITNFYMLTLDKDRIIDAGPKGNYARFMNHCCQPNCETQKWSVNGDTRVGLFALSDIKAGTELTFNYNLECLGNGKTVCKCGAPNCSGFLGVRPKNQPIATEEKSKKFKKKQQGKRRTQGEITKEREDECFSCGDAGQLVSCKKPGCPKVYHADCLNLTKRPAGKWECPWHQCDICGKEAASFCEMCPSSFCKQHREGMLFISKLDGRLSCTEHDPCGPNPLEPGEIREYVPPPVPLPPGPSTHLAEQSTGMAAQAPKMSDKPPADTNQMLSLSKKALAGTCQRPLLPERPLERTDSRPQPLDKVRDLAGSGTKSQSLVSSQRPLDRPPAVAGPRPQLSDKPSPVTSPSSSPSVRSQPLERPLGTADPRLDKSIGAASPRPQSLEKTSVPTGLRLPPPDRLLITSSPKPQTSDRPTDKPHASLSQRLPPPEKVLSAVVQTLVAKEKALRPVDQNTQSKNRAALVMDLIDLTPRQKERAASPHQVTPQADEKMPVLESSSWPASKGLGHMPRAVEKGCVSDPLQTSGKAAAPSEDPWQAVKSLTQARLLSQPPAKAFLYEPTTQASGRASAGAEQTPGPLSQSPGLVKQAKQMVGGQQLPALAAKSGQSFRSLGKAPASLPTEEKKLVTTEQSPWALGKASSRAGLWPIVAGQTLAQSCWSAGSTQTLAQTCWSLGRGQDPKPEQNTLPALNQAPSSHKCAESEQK
For data set [8], the target named is T3, Protein arginine N-methyltransferase 7 (Homo sapiens) (UniProt Q9NVM4).
T3 sequence (whole entry): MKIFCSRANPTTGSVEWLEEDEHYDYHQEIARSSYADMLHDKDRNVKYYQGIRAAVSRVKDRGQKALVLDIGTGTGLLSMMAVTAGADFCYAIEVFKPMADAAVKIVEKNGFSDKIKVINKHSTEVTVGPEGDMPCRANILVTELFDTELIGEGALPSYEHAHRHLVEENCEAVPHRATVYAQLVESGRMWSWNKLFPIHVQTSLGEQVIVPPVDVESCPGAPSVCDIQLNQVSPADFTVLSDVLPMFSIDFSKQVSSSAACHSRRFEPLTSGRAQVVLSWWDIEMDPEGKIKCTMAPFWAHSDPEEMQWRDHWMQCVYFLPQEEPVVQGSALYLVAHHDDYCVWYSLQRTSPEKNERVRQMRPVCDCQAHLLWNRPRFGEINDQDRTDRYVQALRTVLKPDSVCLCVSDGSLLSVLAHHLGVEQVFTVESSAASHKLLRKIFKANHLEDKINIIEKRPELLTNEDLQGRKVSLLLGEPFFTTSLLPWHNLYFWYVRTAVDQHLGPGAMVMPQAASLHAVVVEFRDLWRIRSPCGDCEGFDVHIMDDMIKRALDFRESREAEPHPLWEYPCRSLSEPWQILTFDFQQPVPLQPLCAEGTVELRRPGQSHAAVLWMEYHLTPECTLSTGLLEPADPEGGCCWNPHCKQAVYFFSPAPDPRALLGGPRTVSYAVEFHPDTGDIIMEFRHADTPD
Put plainly: Inhibition of PRMT7 (unknown origin) at 10 uM relative to control.

Data set [9] concerns the target Histone-lysine N-methyltransferase, H3 lysine-79 specific (Homo sapiens) (UniProt Q8TEK3). Put plainly: Inhibition of DOT1L (unknown origin) at 10 uM relative to control.

Histone-lysine N-methyltransferase, H3 lysine-79 specific (Homo sapiens), sequence (Q8TEK3 whole entry, looked up): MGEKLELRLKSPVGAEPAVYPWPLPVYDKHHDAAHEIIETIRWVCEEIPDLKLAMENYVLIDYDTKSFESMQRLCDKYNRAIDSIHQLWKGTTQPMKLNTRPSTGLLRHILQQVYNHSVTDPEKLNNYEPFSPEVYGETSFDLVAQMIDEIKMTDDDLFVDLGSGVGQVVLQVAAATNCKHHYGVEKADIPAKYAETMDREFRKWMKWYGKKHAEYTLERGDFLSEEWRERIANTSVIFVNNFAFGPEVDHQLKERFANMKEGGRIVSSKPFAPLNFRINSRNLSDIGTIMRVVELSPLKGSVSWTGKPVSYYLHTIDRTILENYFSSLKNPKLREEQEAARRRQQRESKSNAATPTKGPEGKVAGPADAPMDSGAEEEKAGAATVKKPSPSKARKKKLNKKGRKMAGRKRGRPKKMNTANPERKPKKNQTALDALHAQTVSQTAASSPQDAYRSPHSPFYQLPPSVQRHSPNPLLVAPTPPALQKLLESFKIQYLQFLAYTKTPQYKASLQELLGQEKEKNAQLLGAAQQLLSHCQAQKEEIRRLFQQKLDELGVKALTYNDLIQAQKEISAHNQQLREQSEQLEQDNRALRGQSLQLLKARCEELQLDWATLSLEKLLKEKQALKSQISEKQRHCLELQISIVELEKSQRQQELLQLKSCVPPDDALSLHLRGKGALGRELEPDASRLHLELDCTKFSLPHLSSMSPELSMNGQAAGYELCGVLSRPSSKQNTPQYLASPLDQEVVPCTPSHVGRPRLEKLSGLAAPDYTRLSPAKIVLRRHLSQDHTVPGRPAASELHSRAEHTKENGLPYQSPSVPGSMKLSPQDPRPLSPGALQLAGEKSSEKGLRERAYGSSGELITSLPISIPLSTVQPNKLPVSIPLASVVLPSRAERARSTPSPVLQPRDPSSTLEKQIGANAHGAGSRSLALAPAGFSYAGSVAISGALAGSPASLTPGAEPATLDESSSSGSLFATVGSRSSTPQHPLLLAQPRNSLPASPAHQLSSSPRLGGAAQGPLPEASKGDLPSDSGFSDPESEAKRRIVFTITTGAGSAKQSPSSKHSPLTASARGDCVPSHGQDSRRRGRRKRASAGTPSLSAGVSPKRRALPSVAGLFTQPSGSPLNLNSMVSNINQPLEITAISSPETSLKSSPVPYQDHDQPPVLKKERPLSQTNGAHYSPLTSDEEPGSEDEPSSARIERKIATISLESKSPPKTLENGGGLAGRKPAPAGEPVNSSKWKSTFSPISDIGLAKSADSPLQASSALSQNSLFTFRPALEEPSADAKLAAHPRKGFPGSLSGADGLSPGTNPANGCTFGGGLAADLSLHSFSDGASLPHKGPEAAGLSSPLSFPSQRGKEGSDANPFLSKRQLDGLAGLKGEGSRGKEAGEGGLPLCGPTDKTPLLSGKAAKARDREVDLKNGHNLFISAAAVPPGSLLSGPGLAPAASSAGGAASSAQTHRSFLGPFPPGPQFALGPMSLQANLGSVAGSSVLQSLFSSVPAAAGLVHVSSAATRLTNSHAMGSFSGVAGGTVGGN
Protein arginine N-methyltransferase 3 (Homo sapiens), sequence (O60678 2-531 limits assumed): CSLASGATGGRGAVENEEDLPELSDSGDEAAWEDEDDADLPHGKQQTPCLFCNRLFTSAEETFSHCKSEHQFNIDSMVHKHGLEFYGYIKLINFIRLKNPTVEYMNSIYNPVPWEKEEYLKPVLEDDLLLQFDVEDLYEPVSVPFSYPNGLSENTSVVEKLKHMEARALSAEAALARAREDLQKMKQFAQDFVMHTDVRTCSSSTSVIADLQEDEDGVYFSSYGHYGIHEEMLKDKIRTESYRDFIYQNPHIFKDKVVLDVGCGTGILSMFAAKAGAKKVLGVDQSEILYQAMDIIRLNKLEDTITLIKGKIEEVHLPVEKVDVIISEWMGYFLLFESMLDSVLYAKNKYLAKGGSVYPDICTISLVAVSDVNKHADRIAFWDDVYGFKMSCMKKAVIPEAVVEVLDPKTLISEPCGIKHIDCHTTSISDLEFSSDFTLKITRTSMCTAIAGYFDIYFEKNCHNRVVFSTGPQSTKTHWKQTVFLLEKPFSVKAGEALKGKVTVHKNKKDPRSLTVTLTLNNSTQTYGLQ

Take `O=C1Cc2cc(C(=O)N[C@H]3C[C@H]4CC[C@@H](C3)N4S(=O)(=O)CC3CCN(CCCC(F)(F)F)CC3)c(Cl)cc2N1`: the inhibition in data set [1], in [2], in data set [3], in [4], in data set [6] and in [7] was under 30% in each case. The inhibition in [8] and in data set [9] was under 30% throughout. In data set [5], the CLint scaled at 1 µM was 24 mL/min/kg.

As to `O=C1Cc2cc(C(=O)N[C@H]3C[C@H]4CC[C@@H](C3)N4S(=O)(=O)N3CCC(NCc4ccccc4)CC3)c(Cl)cc2N1`, the inhibition in data set [1], in [2], in data set [3], in data set [4], in data set [6] and in data set [7] was under 30% in each case. In addition, the inhibition in data set [8] and in [9] was under 30% throughout. The CLint scaled at 1 µM in data set [5] turned out to be 34 mL/min/kg.

For the origin of these results see ChEMBL document CHEMBL3797202, “Novel Oxindole Sulfonamides and Sulfamides: EPZ031686, the First Orally Bioavailable Small Molecule SMYD3 Inhibitor” (ACS Med Chem Lett, 2016).
